Measurements published in ChEMBL document CHEMBL4406907, “Exploration of zinc-binding groups for the design of inhibitors for the oxytocinase subfamily of M1 aminopeptidases” (Bioorg Med Chem, 2019).

What was measured:
[1] = biological target: T1, Endoplasmic reticulum aminopeptidase 2 (Homo sapiens, UniProt Q6P179); assay: Inhibition of human recombinant ERAP2 expressed in baculovirus infected Sf9 cells using omniMMP fluorogenic substrate incubated for 5 to 10 mins by fluorescence spectrophotometry analysis
T1 sequence (Q6P179 whole entry): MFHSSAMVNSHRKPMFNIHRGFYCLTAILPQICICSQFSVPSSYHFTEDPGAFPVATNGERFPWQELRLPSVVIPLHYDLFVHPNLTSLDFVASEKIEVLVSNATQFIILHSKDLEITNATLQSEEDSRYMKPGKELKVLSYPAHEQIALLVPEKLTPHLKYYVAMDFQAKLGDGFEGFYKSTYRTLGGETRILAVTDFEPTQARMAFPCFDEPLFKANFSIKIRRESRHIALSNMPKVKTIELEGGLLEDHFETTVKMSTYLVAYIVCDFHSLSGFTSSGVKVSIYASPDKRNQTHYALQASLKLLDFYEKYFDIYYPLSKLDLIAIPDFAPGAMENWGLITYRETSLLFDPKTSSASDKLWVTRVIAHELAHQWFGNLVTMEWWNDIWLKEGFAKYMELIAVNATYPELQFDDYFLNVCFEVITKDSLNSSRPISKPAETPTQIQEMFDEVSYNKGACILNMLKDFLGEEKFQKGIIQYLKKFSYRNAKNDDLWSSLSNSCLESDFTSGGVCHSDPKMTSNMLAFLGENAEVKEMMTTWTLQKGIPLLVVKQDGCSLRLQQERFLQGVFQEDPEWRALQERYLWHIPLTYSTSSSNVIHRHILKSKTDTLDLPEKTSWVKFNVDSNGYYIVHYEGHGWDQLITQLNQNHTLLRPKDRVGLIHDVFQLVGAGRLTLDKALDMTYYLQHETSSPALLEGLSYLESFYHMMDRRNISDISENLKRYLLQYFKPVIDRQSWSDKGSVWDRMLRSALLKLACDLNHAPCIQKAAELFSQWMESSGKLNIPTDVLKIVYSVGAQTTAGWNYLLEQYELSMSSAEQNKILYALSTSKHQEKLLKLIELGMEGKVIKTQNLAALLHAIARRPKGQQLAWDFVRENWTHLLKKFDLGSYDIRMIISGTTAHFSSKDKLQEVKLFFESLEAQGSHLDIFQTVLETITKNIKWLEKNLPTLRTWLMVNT

[2] = biological target: T1, Endoplasmic reticulum aminopeptidase 2; assay: Competitive inhibition of human recombinant ERAP2 expressed in baculovirus infected sf9 cells using R-AMC as substrate incubated for 5 to 10 mins by Michaelis-Menten analysis
[3] = biological target: T2, Endoplasmic reticulum aminopeptidase 1 (Homo sapiens, UniProt Q9NZ08); assay: Inhibition of human recombinant ERAP1 expressed in baculovirus infected Sf9 cells using omniMMP fluorogenic substrate incubated for 5 to 10 mins by fluorescence spectrophotometry analysis
T2 sequence (Q9NZ08 whole entry): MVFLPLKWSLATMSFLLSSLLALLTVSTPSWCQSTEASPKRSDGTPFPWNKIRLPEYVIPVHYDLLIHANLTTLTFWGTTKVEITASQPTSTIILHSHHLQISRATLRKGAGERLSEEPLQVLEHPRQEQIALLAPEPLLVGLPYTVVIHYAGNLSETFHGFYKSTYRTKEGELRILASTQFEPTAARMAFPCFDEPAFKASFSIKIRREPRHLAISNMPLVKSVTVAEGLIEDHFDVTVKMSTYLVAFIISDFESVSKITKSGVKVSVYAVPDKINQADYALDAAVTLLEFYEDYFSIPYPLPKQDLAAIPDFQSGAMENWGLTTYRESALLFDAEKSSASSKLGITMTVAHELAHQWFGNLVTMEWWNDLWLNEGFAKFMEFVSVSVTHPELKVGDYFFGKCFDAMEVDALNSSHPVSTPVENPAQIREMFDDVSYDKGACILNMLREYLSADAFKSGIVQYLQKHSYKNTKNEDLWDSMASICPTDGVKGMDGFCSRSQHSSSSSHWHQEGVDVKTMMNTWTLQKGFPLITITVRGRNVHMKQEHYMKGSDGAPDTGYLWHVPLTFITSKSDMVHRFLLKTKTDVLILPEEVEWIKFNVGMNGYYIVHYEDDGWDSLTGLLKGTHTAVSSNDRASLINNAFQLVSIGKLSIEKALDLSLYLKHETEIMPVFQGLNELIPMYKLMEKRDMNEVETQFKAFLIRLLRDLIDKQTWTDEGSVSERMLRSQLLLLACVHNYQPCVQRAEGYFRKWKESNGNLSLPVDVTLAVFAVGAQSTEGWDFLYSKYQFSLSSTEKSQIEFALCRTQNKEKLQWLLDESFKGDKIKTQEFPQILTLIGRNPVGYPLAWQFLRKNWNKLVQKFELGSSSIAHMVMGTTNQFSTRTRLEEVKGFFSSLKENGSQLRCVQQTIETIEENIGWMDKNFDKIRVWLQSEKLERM

[4] = biological target: T2, Endoplasmic reticulum aminopeptidase 1; assay: Competitive inhibition of human recombinant ERAP1 expressed in baculovirus infected sf9 cells using L-AMC as substrate incubated for 5 to 10 mins by Michaelis-Menten analysis
In short: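 ERAP1 (recombinant, as described previously) at 10 nM with L-AMC as substrate. Michaelis-Menten analysis as previously described. Ki for competitive inhibition derived using a KM for L-AMC of 546 μM.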

[5] = tested on: Insulin-regulated aminopeptidase (Homo sapiens); assay: Inhibition of human recombinant IRAP expressed in baculovirus infected Sf9 cells using omniMMP fluorogenic substrate incubated for 5 to 10 mins by fluorescence spectrophotometry analysis

Row | IC50 [1] [µM] | Ki [2] [µM] | IC50 [3] [µM] | Ki [4] [µM] | inhibition [5] | Compound
1 | 8.8 | 4.8 | > 100 | – | – | CCCC[C@H](N)C(=O)Nc1ccc(C(=O)N[C@@H](Cc2c[nH]c3ccccc23)C(=O)OCc2ccccc2)cc1
2 | > 10 | – | > 100 | – | – | CCCC[C@H](N)C(=O)Nc1cccc(C(=O)N[C@@H](Cc2c[nH]c3ccccc23)C(=O)OCc2ccccc2)c1
3 | 7.9 | 4.3 | > 10 | – | – | CCCC[C@H](N)C(=O)NNc1cccc(C(=O)N[C@@H](Cc2c[nH]c3ccccc23)C(=O)OCc2ccccc2)c1
4 | 50.3 | 27.4 | 19.1 | 17.5 | – | O=C(Cn1cccc(O)c1=O)NCCc1ccc(-c2ccccc2)cc1
5 | 2.2 | 1.2 | 11.9 | 10.9 | Dose-dependent effect | CCCC[C@H](N)C(=O)NNc1ccc(C(=O)N[C@@H](Cc2c[nH]c3ccccc23)C(=O)OCc2ccccc2)cc1
6 | > 10 | – | > 10 | – | – | CCCC[C@H](N)C(=O)Nc1cc(C(=O)N[C@@H](Cc2c[nH]c3ccccc23)C(=O)OCc2ccccc2)ccn1
7 | 8.9 | 4.9 | 48.5 | 44 | – | CC(C)[C@H](NC(=O)Cn1cccc(O)c1=O)C(=O)OCc1ccccc1
8 | 31.3 | 17.7 | – | – | – | O=C(Cn1cccc(O)c1=O)NCCc1c[nH]c2ccccc12
9 | > 10 | – | 11.9 | 4.7 | – | N[C@@H](CCc1ccccc1)C(=O)NNc1ccc(C(=O)N[C@@H](Cc2c[nH]c3ccccc23)C(=O)OCc2ccccc2)cc1
10 | 31.9 | 17.4 | 25.6 | 23.4 | – | COc1cccn(CC(=O)NCCc2ccc(-c3ccccc3)cc2)c1=S
11 | 10.3 | 0.7 | 20.2 | 18.5 | – | O=C(Cn1cccc(O)c1=O)N[C@@H](Cc1c[nH]c2ccccc12)C(=O)OCc1ccccc1
